Laboratory results published in ChEMBL document CHEMBL1152570, “Discovery of a series of acrylic acids and their derivatives as chemical leads for selective EP3 receptor antagonists” (Bioorg Med Chem, 2009).

Legend:
Liver microsomes [1] = experiment: Metabolic stability in human liver microsomes; type: ADME, Microsome
Procedure, shortened: (§1)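 Human or rat liver microsomes incubated with compound for 15 min at 37 °C; result expressed as percent of intact compound remaining.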

Liver microsomes [2] = experiment: Metabolic stability in rat liver microsomes; type: ADME, Microsome; procedure, shortened: as §1
[3] = Cmax in rat at 10 mg/kg, po; type: ADME, organism-based; parameters: dose 10 mg/kg, route oral; details: in vivo
Procedure, shortened: (§2)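 Rats dosed orally at 10 mg/kg; compound given as the sodium salt where specified.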

[4] = AUC (0 to 4 hrs) in rat at 10 mg/kg, po; type: ADME, organism-based; parameters: time < 4 hr, dose 10 mg/kg, route oral; details: plasma; procedure, shortened: as §2
[5] = Half life in rat at 10 mg/kg, iv and 10 mg/kg, po; type: ADME, organism-based; details: in vivo
Procedure, shortened: (§3)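 Rats dosed at 10 mg/kg iv and 10 mg/kg po, compound given as the sodium salt.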

[6] = Total clearance in rat at 10 mg/kg, iv and 10 mg/kg, po; type: ADME, organism-based; details: in vivo; procedure, shortened: as §3
[7] = Volume of distribution at steady state in rat at 10 mg/kg, iv and 10 mg/kg, po; type: ADME, organism-based; details: in vivo, read-out: Vdss; procedure, shortened: as §3
[8] = Oral bioavailability in rat at 10 mg/kg; type: ADME, organism-based; details: in vivo; procedure, shortened: as §2
[9] = biological target: T1, Prostaglandin E2 receptor EP1 subtype (Mus musculus, UniProt P35375); experiment: Displacement of [3H]PGE2 from mouse EP1 receptor expressed in CHO cells by liquid scintillation counting; type: cell-based
T1 sequence (P35375 whole entry): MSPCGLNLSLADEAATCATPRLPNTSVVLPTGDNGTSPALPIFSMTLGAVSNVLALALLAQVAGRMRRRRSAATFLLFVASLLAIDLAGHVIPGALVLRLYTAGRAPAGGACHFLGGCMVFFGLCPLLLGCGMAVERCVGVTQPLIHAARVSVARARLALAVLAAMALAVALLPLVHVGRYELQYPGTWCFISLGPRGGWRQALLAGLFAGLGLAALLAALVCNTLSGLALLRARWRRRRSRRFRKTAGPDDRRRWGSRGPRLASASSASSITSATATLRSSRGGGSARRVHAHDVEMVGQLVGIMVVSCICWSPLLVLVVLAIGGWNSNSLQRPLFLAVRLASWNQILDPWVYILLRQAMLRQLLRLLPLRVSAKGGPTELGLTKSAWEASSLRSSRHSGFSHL
Procedure, shortened: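 Membranes from CHO cells stably expressing mEP1, incubated with 2.5 nM [3H]PGE2 and varied test compound concentrations. Buffer: 10 mM KH2PO4-KOH, 1 mM EDTA, 10 mM MgCl2, 0.1 mM NaCl, pH 6.0. Run at 25 °C for 20 min. Filtered on GF/B and washed ice-cold before scintillation counting. Nonspecific binding measured with excess cold PGE2. IC50 from regression; Ki via the Cheng–Prusoff form.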

[10] = biological target: Prostaglandin E2 receptor EP2 subtype (Mus musculus, UniProt Q62053); experiment: Displacement of [3H]PGE2 from mouse EP2 receptor expressed in CHO cells by liquid scintillation counting; type: cell-based
Procedure, shortened: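 Membranes from CHO cells stably expressing the receptor, incubated with 2.5 nM [3H]PGE2 plus test compound over a concentration range. Buffer: 10 mM KH2PO4-KOH, 1 mM EDTA, 10 mM MgCl2, 0.1 mM NaCl, pH 6.0. Run at 25 °C for 60 min. Stopped by GF/B filtration with ice-cold buffer wash, then scintillation counted. Excess unlabeled PGE2 defined nonspecific binding. IC50 taken from the regression curve; Ki = IC50/(1+[L]/Kd).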

[11] = biological target: T2, Prostaglandin E2 receptor EP3 subtype (Mus musculus, UniProt P30557); experiment: Displacement of [3H]PGE2 from mouse EP3 receptor expressed in CHO cells by liquid scintillation counting; type: cell-based
T2 sequence (P30557 whole entry): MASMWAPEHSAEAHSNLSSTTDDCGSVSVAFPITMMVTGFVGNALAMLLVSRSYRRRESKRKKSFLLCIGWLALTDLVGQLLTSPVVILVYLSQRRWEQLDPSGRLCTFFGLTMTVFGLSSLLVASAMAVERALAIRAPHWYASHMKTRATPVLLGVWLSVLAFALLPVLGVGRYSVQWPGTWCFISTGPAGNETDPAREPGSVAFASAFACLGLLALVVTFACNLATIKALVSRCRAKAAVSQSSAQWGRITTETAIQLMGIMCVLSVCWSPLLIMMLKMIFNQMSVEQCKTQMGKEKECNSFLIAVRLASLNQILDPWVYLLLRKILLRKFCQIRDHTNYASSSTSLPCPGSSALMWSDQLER
Procedure, shortened: (§4)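 Mouse EP3α and EP4 CHO membrane binding: 2.5 nM [3H]PGE2 with graded test compound in pH 6.0 KH2PO4-KOH buffer (1 mM EDTA, 10 mM MgCl2, 0.1 mM NaCl), 60 min at 25 °C. Bound ligand collected on GF/B filters, washed with cold buffer, counted by liquid scintillation. Excess unlabeled PGE2 gave nonspecific binding. Ki derived from regression IC50, [L] and Kd.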

[12] = biological target: Prostaglandin E2 receptor EP4 subtype (Mus musculus, UniProt P32240); experiment: Displacement of [3H]PGE2 from mouse EP4 receptor expressed in CHO cells by liquid scintillation counting; type: cell-based; procedure, shortened: as §4
[13] = biological target: T2, Prostaglandin E2 receptor EP3 subtype; experiment: Antagonist activity at mouse EP3alpha receptor expressed in CHo cells assessed as inhibition of PGE2-stimulated intracellular calcium concentration; type: functional, cell-based
Procedure, shortened: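 CHO cells expressing mEP3α were plated at 1×10^4 cells/well and grown 2 days in 10% FBS/αMEM at 37 °C, 5% CO2. Cells were loaded 1 h with 5 µM Fura-2/AM, 20 µM indomethacin and 2.5 mM probenecid. Assay buffer was HBSS with 0.1% BSA, 2 µM indomethacin, 2.5 mM probenecid and 10 mM HEPES, with 1 h dark equilibration at room temperature. Test compound was added with 10 nM PGE2; fluorescence read at 340/380 nm excitation, 500 nm emission. IC50 from percent inhibition of the PGE2 Ca2+ peak.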

Cytochrome P450 1A2 = biological target: T3, Cytochrome P450 1A2 (Homo sapiens, UniProt P05177); experiment: Inhibition of CYP1A2; type: ADME
T3 sequence (P05177 whole entry): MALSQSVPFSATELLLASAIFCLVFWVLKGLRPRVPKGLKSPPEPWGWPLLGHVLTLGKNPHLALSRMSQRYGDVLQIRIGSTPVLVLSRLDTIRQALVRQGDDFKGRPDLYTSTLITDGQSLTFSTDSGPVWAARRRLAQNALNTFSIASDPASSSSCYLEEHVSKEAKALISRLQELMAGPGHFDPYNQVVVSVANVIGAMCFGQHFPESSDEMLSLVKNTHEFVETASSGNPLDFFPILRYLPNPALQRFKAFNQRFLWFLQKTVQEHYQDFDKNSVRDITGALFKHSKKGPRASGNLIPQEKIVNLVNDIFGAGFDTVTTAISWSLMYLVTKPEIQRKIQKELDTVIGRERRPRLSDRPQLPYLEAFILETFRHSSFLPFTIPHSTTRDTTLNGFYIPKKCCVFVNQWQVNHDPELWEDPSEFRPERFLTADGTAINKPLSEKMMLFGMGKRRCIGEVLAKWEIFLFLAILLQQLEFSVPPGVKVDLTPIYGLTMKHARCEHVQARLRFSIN

Cytochrome P450 2C9 = Cytochrome P450 2C9 (Homo sapiens, UniProt P11712); experiment: Inhibition of CYP2C9; type: ADME
Cytochrome P450 2C19 = Cytochrome P450 2C19 (Homo sapiens, UniProt P33261); experiment: Inhibition of CYP2C19; type: ADME
Cytochrome P450 2D6 = Cytochrome P450 2D6 (Homo sapiens, UniProt P10635); experiment: Inhibition of CYP2D6; type: ADME
Cytochrome P450 3A4 = Cytochrome P450 3A4 (Homo sapiens, UniProt P08684); experiment: Inhibition of CYP3A4; type: ADME
Cytochrome P450 3A4, sequence (P08684 whole entry): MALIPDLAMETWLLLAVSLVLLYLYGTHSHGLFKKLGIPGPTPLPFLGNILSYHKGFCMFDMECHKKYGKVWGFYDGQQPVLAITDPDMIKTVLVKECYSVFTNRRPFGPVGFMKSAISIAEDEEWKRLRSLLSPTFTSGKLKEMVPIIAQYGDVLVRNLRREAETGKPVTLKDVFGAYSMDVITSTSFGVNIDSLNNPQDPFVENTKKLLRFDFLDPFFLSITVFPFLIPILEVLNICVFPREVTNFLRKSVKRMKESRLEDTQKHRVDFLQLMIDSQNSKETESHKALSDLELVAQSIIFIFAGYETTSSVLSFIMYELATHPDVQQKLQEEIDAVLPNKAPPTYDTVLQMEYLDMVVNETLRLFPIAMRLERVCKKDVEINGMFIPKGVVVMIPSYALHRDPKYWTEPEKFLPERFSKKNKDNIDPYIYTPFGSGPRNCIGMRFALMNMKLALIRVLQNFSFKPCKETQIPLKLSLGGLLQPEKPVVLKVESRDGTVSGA

Cytochrome P450 2C9, sequence (P11712 whole entry): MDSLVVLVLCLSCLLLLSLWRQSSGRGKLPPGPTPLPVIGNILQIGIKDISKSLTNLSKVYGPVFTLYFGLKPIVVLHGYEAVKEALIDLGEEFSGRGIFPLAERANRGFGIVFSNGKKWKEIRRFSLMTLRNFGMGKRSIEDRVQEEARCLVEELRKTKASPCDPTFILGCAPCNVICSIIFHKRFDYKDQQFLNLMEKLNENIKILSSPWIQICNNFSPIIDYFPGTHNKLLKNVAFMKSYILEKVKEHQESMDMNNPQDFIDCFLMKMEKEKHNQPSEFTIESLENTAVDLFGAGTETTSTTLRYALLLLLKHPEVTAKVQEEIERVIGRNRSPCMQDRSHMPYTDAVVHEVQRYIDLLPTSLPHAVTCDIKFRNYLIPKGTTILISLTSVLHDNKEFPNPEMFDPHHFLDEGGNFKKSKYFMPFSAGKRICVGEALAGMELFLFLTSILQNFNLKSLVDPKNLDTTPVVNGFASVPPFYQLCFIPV
Prostaglandin E2 receptor EP2 subtype, sequence (Q62053 whole entry): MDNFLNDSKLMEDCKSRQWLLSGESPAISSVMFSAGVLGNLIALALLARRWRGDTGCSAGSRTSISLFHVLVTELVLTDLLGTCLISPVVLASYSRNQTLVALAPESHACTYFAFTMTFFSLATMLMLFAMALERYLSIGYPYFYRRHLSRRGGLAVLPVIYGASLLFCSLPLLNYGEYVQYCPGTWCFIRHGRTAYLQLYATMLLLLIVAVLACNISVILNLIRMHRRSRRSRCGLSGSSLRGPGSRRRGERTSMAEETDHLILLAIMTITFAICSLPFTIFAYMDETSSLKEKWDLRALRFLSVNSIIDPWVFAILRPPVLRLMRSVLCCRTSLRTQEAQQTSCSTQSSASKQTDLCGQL
Prostaglandin E2 receptor EP4 subtype, sequence (P32240 whole entry): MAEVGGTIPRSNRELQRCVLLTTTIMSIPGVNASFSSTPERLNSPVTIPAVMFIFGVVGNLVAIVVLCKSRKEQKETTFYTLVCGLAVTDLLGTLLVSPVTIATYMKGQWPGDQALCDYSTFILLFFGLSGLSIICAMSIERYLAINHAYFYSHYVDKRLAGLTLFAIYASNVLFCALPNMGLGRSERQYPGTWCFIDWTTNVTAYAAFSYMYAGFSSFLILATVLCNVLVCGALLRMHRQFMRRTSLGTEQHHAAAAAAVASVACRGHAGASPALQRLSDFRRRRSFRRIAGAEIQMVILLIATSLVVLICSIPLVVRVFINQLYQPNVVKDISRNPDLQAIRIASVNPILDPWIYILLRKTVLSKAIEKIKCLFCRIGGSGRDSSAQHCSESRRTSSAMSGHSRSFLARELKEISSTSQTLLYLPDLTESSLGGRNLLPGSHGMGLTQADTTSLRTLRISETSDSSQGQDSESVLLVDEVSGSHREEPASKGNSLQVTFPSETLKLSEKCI
Cytochrome P450 2C19, sequence (P33261 whole entry): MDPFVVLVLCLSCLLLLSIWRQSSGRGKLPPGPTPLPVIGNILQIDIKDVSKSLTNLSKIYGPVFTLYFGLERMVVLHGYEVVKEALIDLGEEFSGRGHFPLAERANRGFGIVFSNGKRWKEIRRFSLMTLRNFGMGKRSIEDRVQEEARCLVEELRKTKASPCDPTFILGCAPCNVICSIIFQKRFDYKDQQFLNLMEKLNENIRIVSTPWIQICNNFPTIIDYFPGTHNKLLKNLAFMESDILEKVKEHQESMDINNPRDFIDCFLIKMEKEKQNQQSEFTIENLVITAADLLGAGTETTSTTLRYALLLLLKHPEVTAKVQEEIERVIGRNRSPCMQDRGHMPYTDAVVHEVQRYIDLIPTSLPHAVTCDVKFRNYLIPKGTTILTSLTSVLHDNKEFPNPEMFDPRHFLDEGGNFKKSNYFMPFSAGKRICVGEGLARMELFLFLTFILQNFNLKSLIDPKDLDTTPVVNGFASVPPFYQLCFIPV
Cytochrome P450 2D6, sequence (P10635 whole entry): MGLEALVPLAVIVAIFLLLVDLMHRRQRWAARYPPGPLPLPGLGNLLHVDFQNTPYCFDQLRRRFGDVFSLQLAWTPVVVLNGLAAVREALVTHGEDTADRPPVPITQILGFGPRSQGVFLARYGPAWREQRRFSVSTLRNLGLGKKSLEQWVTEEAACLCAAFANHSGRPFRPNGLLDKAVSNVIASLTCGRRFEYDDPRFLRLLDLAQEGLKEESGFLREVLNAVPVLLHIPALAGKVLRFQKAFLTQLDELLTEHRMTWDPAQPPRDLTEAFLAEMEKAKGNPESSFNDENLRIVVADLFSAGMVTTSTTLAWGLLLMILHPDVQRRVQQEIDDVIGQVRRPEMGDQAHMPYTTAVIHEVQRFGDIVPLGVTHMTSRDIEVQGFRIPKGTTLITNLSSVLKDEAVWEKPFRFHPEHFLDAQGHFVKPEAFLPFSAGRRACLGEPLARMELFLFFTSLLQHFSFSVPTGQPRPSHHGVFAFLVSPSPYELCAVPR

Compound | Ki [9] | Ki [10] | Ki [11] | Ki [12] | IC50 [13] | also measured
O=C([O-])CCc1ccc(Cn2cccn2)cc1OCCc1ccc2ccccc2c1.[Na+] |  |  |  |  |  | Stability (Liver microsomes [1]): 100%; Stability (Liver microsomes [2]): 73%; Cmax [3]: 8320 ng/mL; AUC(0-t) at 4 h [4]: 22900 ng·h/mL; half-life [5]: 2.93 h; clearance [6]: 2.77 mL/min/kg; Vd [7]: 0.538 L/kg; bioavailability [8]: 53%
Cc1ccc(/C=C/C(=O)O)c(OCCC2(C)CCc3c(C)c(O)c(C)c(C)c3O2)c1 (configuration not stated) | > 10000 nM | 5700 nM | 940 nM | 2200 nM | 3100 nM | 
O=C(O)COc1ccc(Cn2cccn2)cc1OCCc1ccc2ccccc2c1 | > 10000 nM | > 10000 nM | 260 nM | > 10000 nM | 2600 nM | 
O=C(O)CCCc1ccc(Cn2cccn2)cc1OCCc1ccc2ccccc2c1 | 4000 nM | 1800 nM | 39 nM | 1400 nM | 460 nM | 
O=C(O)CCc1ccc(Cn2cccn2)cc1OCCc1ccc2ccccc2c1 | 7100 nM | 2800 nM | 12 nM | 1100 nM | 22 nM | IC50 (Cytochrome P450 1A2): > 30000 nM; IC50 (Cytochrome P450 2C9): 30000 nM; IC50 (Cytochrome P450 2C19): > 30000 nM; IC50 (Cytochrome P450 2D6): > 30000 nM; IC50 (Cytochrome P450 3A4): > 30000 nM
O=C(O)C#Cc1ccc(Cn2cccn2)cc1OCCc1ccc2ccccc2c1 | > 10000 nM | > 10000 nM | 99 nM | 2900 nM | 1200 nM | 
O=C(O)/C=C/c1ccc(Cn2ccnc2)cc1OCCCCOc1ccccc1 | > 10000 nM | > 10000 nM | 220 nM | > 10000 nM | 3500 nM | 
O=C(O)COCc1ccc(Cn2cccn2)cc1OCCc1ccc2ccccc2c1 | > 10000 nM | 1300 nM | 210 nM | > 10000 nM | 540 nM | 
O=C(O)/C=C/c1ccc(Cn2ccnc2)cc1OCCc1ccc2ccccc2c1 | > 10000 nM | > 10000 nM | 16 nM | 2200 nM | 50 nM | IC50 (Cytochrome P450 1A2): < 1000 nM; IC50 (Cytochrome P450 2C9): < 1000 nM; IC50 (Cytochrome P450 2C19): < 1000 nM; IC50 (Cytochrome P450 2D6): 4400 nM; IC50 (Cytochrome P450 3A4): < 1000 nM
O=C(O)/C=C/c1ccc(Cn2ccnc2)cc1OCCc1cc2ccccc2o1 | > 10000 nM | > 10000 nM | 44 nM | 4300 nM | 330 nM | 
Cc1c(C)c2c(c(C)c1O)CCC(C)(CCOc1cc(Cn3ccnc3)ccc1/C=C/C(=O)O)O2 (configuration not stated) | > 10000 nM | > 10000 nM | 63 nM | > 10000 nM | 600 nM | 
O=C(O)/C=C/c1ccc(OCc2ccccc2)cc1OCCc1ccc2ccccc2c1 | > 10000 nM | 1200 nM | 850 nM | > 10000 nM | 1500 nM | 
O=C([O-])/C=C/c1ccc(Cn2cccn2)cc1OCCc1ccc2ccccc2c1.[Na+] |  |  |  |  |  | Stability (Liver microsomes [1]): 100%; Stability (Liver microsomes [2]): 72%; Cmax [3]: 943 ng/mL; AUC(0-t) at 4 h [4]: 1360 ng·h/mL
O=C(O)/C=C/c1ccc(Cn2ccnc2)cc1OCCCOc1ccccc1 | > 10000 nM | > 10000 nM | 280 nM | > 10000 nM | 3000 nM | 
Cc1c(C)c2c(c(C)c1O)CCC(C)(CCOc1ccccc1/C=C/C(=O)O)O2 (configuration not stated) | > 10000 nM | 1200 nM | 530 nM | 2600 nM | 4800 nM | 
O=C(O)/C=C/c1ccc(Cc2ccccc2)cc1OCCc1ccc2ccccc2c1 | > 10000 nM | > 10000 nM | 130 nM | 2100 nM | 400 nM | 
O=C(O)/C=C/c1ccc(COc2ccccc2)cc1OCCc1ccc2ccccc2c1 | > 10000 nM | 9200 nM | 130 nM | 2600 nM | 140 nM | 
O=C(O)/C=C/c1ccc(Cc2cccs2)cc1OCCc1ccc2ccccc2c1 | > 10000 nM | 2100 nM | 150 nM | 2200 nM | 150 nM | 
O=C(O)/C=C/c1ccc(Cn2cccn2)cc1OCCc1ccc2ccccc2c1 | 2900 nM | 3300 nM | 12 nM | 670 nM | 73 nM | IC50 (Cytochrome P450 1A2): > 30000 nM; IC50 (Cytochrome P450 2C9): 12800 nM; IC50 (Cytochrome P450 2C19): 30000 nM; IC50 (Cytochrome P450 2D6): > 30000 nM; IC50 (Cytochrome P450 3A4): > 30000 nM
COc1ccc(/C=C/C(=O)O)c(OCCC2(C)CCc3c(C)c(O)c(C)c(C)c3O2)c1 (configuration not stated) | > 10000 nM | 6800 nM | > 10000 nM | 920 nM | > 10000 nM | 
O=C(O)/C=C/c1ccc(CN2CCCC2=O)cc1OCCc1ccc2ccccc2c1 | 6400 nM | 5900 nM | 110 nM | 2300 nM | 580 nM | 
